The target of data set [1] is Muscarinic acetylcholine receptor M1 (Homo sapiens) (UniProt P11229). Description: Agonist activity at human M1 receptor. Format: functional.
The nature of data set [2]: Stability assessed as compound degradation after 72 hrs in presence of in cell media. Format: physicochemical. In a few lines:
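Compound incubated in cell medium with or without HEK293 cells for 72 hours, then examined for degradation products.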

Data set [3] has as its target T1, TP53-binding protein 1 (Homo sapiens, UniProt Q12888). As to the kind of experiment: Inhibition of tudor domain containing 53BP1 (unknown origin) using H4K20me2 peptide by Alpha-Screen methylated histone peptide competition assay. Background: Alpha assays give light when donor and acceptor beads are brought close together.
Data set [4] concerns the target T1, TP53-binding protein 1. As to the kind of experiment: Binding affinity to 53BP1 (unknown origin) by ITC assay. For orientation: In ITC the heat of successive injections is recorded.
In data set [5] the target is PHD finger protein 20-like protein 1 (Homo sapiens, UniProt A8MW92). Description: Binding affinity to tudor domain containing PHF20L1 (unknown origin) by ITC assay.
Data set [6] has as its target Muscarinic acetylcholine receptor M2 (Homo sapiens, UniProt P08172). As to the kind of experiment: Inhibition of M2 receptor (unknown origin) by radioligand binding assay. The essentials: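 Radioligand competition binding; the value is reported as a Ki.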
Data set [7] has as its target T2, Lethal(3)malignant brain tumor-like protein 3 (Homo sapiens) (UniProt Q96JM7).
T2 sequence (whole entry): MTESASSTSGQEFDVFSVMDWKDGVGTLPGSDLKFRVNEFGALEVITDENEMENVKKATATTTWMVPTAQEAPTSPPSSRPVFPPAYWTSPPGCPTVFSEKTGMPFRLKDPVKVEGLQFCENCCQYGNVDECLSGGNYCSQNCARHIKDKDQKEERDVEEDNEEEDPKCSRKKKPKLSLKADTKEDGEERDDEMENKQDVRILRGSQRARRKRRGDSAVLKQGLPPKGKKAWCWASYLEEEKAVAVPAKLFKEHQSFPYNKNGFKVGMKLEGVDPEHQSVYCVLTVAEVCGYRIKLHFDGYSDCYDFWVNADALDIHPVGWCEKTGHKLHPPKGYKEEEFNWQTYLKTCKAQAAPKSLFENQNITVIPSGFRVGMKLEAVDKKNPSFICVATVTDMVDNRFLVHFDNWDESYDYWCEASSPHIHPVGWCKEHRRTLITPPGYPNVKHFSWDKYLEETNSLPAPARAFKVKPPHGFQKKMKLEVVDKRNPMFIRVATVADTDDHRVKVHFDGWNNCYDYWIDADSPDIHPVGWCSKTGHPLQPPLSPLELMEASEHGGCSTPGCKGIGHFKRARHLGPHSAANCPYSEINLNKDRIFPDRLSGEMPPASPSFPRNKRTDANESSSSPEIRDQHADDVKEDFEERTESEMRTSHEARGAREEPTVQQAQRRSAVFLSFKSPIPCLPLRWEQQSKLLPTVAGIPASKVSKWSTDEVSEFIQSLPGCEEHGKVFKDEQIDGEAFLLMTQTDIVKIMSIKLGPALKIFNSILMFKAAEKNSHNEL
As to the kind of experiment: Binding affinity to GFP-tagged full length L3MBTL3 (unknown origin) assessed as protein half life at 1 uM.

Data set [8] deals with T3, Lethal(3)malignant brain tumor-like protein 3 (Homo sapiens, UniProt Q96JM7).
T3 sequence (Q96JM7 whole entry): T2 sequence (whole entry)
As to the kind of experiment: Binding affinity to GFP-3MBT tagged L3MBTL3 (unknown origin) assessed as diffusion coefficient at 0.1 uM (reference value: 0.1272 um2/s).

Data set [9] concerns the target T3, Lethal(3)malignant brain tumor-like protein 3. Description: Binding affinity to GFP-3MBT tagged L3MBTL3 (unknown origin) assessed as diffusion coefficient at 0.05 uM (reference value: 0.1272 um2/s).
Data set [10] shares this target. Description: Binding affinity to GFP-tagged full length L3MBTL3 (unknown origin) assessed as diffusion coefficient at 0.5 uM (reference value: 0.037549815 um2/s).
The target is the same in data set [11]. Description: Binding affinity to GFP-tagged full length L3MBTL3 (unknown origin) assessed as diffusion coefficient at 0.01 uM (reference value: 0.037549815 um2/s).

Activity calls are given as the source filed them. The calls are words filed in the database; no cut-off is given here. Where only a bound is given, the exact number is not on record here.

T1 sequence (Q12888 whole entry, the tested form may be a part): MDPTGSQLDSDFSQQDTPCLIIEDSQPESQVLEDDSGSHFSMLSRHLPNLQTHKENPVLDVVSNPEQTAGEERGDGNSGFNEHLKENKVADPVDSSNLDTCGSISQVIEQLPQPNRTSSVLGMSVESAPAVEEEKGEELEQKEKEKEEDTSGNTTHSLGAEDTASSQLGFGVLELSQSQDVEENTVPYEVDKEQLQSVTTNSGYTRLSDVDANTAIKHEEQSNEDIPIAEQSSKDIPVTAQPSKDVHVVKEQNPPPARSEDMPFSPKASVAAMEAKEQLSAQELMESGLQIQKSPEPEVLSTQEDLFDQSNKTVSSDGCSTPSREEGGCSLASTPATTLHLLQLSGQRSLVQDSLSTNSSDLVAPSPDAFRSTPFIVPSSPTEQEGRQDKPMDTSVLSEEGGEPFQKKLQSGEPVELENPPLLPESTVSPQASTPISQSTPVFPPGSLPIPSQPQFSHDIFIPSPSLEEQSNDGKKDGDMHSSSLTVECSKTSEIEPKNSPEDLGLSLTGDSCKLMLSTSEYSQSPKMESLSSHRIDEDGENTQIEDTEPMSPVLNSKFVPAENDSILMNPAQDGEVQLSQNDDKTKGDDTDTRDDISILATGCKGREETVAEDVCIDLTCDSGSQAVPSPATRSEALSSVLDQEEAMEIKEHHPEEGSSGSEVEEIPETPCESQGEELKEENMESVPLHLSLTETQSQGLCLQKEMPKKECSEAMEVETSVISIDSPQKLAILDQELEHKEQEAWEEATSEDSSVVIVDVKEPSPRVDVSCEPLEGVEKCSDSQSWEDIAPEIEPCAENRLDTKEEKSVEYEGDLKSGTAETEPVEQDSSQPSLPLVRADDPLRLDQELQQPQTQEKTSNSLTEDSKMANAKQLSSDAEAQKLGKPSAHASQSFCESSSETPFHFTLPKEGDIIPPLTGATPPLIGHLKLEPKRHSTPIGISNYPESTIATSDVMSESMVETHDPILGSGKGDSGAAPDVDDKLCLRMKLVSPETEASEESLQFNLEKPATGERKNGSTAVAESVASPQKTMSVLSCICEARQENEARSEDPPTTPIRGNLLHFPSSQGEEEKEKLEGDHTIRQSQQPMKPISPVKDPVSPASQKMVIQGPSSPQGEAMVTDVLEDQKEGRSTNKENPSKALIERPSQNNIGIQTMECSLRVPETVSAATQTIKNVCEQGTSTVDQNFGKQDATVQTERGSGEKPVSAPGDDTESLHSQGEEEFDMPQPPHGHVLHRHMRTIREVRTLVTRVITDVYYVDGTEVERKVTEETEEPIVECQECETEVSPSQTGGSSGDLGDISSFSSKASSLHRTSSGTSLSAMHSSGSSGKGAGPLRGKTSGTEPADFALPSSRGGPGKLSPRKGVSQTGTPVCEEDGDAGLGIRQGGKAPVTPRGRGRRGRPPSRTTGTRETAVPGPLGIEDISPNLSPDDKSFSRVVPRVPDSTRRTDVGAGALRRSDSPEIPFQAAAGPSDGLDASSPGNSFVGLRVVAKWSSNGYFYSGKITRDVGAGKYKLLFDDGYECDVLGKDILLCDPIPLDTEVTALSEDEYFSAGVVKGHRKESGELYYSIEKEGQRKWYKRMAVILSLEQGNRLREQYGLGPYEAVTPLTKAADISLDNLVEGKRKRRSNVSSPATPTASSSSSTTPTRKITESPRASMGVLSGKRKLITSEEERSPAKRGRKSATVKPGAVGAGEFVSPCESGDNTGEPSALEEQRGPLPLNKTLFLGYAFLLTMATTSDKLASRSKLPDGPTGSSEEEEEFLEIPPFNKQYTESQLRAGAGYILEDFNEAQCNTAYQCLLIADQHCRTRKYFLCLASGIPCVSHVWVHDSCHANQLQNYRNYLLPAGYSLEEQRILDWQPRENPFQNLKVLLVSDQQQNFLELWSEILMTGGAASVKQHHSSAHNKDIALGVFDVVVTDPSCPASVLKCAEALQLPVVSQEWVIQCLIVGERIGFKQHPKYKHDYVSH
Chain of Muscarinic acetylcholine receptor M1 (Homo sapiens) (P11229 whole entry): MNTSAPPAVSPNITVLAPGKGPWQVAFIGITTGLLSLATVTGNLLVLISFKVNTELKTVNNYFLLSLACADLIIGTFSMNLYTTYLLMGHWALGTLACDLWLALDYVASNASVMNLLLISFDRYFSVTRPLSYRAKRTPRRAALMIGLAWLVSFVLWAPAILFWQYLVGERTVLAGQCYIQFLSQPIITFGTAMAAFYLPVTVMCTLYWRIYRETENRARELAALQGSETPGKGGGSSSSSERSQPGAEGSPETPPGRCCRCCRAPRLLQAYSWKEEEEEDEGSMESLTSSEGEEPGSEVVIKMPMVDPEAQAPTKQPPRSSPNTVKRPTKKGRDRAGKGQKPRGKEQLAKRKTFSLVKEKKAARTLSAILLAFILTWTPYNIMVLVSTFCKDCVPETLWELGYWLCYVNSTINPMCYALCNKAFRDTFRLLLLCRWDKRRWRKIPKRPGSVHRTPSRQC
Chain of PHD finger protein 20-like protein 1 (A8MW92 whole entry, the tested form may be a part): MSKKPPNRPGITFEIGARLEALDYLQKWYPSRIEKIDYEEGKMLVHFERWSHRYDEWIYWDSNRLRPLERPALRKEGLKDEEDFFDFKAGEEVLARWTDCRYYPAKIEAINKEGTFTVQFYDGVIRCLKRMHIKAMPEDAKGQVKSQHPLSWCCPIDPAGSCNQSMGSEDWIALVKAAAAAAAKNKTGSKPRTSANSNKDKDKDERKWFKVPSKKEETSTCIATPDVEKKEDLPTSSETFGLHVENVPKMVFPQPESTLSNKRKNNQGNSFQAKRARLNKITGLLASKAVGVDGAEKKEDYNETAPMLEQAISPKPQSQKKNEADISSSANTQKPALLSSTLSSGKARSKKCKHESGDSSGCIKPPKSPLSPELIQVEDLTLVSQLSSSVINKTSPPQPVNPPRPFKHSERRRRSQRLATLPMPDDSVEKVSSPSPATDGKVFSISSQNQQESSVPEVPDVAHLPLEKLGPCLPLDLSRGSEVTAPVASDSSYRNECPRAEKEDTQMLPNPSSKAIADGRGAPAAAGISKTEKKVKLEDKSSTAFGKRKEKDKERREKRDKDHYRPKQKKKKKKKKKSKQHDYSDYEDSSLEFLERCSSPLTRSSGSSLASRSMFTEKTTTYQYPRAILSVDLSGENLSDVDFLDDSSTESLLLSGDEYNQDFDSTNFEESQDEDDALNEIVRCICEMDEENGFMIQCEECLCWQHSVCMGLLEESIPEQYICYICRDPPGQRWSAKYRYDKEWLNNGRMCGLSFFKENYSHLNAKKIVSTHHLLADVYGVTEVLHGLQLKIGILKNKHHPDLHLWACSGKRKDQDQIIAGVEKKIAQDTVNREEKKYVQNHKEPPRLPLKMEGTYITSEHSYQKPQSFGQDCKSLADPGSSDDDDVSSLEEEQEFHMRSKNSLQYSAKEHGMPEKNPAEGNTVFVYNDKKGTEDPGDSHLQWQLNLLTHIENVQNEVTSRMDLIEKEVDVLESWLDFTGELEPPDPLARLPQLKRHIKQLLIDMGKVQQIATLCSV
Chain of Muscarinic acetylcholine receptor M2 (P08172 whole entry): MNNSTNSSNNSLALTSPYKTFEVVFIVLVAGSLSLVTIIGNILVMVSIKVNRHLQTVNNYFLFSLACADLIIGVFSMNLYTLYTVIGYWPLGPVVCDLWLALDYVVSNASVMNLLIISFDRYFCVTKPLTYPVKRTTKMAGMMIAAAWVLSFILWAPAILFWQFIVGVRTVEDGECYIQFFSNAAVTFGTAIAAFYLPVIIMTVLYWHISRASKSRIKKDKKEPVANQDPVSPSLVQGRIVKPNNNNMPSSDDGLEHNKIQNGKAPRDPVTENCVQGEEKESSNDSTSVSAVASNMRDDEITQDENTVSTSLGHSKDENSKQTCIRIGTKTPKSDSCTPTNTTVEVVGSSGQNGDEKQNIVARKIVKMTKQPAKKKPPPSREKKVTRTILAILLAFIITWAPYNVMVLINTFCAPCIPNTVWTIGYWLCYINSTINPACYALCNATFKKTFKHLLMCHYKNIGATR

As to `O=C(c1ccc(C(=O)N2CCC(N3CCCC3)CC2)c(Nc2ccccc2)c1)N1CCC(N2CCCC2)CC1`, in data set [1], the outcome was inactive. Besides, the Stability result in [2] was “Stable”. The molecule further gave an IC50 at TP53-binding protein 1 [3] of 4 µM. The Kd on TP53-binding protein 1 [4] is over 31 µM; in data set [5], over 13 µM. For the same molecule, the Ki in data set [6] is 0.072 µM. The T1/2 in data set [7] worked out at 19.9 s. Also, the Diffusion coefficient is 0.311 um2/s in data set [8], 0.156 um2/s in data set [9], 0.05 um2/s in [10] and 0.043 um2/s in [11].

What is called IC50 is the concentration that inhibits the measured activity by half. A lower IC50 goes with greater potency. Broadly, the Kd is the constant that tells how readily two partners part at equilibrium. Low readings indicate a tighter complex, high ones a looser complex. The Ki is the dissociation constant of the complex between target and ligand, obtained from inhibition or displacement.

For the origin of these results see ChEMBL document CHEMBL5712070, “Discovery of a chemical probe for the L3MBTL3 methyllysine reader domain” (Nat Chem Biol, 2013).
